{"data": "Measurements pooled from the literature", "target": "Serine/threonine-protein kinase TAO2 (TAOK2, Homo sapiens, UniProt Q9UL54)", "One construct used (Q9UL54 1-1235)": "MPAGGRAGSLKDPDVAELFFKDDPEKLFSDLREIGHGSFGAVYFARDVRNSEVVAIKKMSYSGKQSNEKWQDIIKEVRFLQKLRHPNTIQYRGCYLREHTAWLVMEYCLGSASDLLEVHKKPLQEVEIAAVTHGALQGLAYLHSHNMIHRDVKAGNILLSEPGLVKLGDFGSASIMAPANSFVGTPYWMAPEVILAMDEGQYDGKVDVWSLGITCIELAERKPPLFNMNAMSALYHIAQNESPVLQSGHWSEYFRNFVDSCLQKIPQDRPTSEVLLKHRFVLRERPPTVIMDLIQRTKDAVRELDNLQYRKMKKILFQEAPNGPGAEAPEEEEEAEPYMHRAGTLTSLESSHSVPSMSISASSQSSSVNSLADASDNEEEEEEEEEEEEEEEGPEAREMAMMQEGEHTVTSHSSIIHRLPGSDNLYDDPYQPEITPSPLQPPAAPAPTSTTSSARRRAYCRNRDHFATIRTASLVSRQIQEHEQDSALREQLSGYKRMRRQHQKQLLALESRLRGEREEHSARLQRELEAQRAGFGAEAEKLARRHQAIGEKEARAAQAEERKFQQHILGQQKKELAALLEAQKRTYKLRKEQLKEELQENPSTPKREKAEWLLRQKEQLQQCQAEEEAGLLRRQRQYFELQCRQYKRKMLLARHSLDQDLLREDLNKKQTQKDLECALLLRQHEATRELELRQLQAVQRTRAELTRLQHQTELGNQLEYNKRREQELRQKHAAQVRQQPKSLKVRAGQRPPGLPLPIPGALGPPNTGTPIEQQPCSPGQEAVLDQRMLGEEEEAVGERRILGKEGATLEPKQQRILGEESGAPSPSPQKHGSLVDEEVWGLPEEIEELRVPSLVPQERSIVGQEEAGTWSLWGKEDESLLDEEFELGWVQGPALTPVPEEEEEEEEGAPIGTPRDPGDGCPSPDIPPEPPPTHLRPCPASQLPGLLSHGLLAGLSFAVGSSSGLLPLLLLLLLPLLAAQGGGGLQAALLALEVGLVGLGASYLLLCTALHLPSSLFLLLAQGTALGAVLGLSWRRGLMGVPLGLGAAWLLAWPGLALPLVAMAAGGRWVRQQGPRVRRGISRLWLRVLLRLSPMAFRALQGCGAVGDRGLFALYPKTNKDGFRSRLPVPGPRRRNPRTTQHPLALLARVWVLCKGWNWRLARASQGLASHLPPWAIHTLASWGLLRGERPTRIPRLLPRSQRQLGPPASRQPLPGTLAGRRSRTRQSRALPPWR", "note": "Protocols differ between the studies behind these lines."}
{"Structure (SMILES)": "CCN(CC)CCNC(=O)c1c(C)[nH]c(/C=C2\\C(=O)Nc3ccc(F)cc32)c1C", "effect on": "enzyme activity", "mode": "inhibitor", "concentration": "10 µM", "measurement": "inhibition", "value": "29%"}
{"Structure (SMILES)": "CC(C)(C)c1nc(-c2cccc(NS(=O)(=O)c3c(F)cccc3F)c2F)c(-c2ccnc(N)n2)s1", "effect on": "enzyme activity", "mode": "inhibitor", "technique": "radiometric", "concentration": "1 µM", "measurement": "remaining activity", "value": "35%"}
{"Structure (SMILES)": "Cc1ccc(Nc2nccc(N(C)c3ccc4c(C)n(C)nc4c3)n2)cc1S(N)(=O)=O", "effect on": "enzyme activity", "mode": "inhibitor", "concentration": "10 µM", "measurement": "inhibition", "value": "93%"}
{"Structure (SMILES)": "COc1cc(Cl)c(C(=O)N[C@@H](CN[C@H]2CC[C@@H](N)CC2)Cc2ccc(C#N)cc2)cc1-c1ccc(CN[C@H](C)c2ccc(C)cc2)o1", "effect on": "enzyme activity", "mode": "inhibitor", "concentration": "1 µM", "measurement": "remaining activity", "value": "96%"}
{"Structure (SMILES)": "CCCCNc1ncc2c(-c3ccc(F)cc3)nn(C[C@H]3CC[C@H](N)CC3)c2n1", "effect on": "target engagement in cells", "mode": "inhibitor", "technique": "chemoproteomics", "concentration": "20 mM", "measurement": "inhibition", "value": "24.3%"}
{"Structure (SMILES)": "CNC(=O)c1cc(Oc2ccc(NC(=O)Nc3ccc(Cl)c(C(F)(F)F)c3)cc2)ccn1", "effect on": "enzyme activity", "mode": "inhibitor", "concentration": "0.3 µM", "measurement": "inhibition", "value": "84%"}
{"Structure (SMILES)": "CSc1nc(C)c(-c2ccnc(Nc3ccc(N4CCOCC4)cc3)c2)[nH]1", "effect on": "enzyme activity", "mode": "inhibitor", "concentration": "10 µM", "measurement": "inhibition", "value": "2.1%"}
{"Structure (SMILES)": "COc1cccc(CNC(=O)c2nc3scc(COCc4ccc(C(=O)O)cc4)c3c(=O)[nH]2)c1", "effect on": "cell-free assay", "technique": "competition with immobilised ligand", "concentration": "1 µM", "measurement": "remaining binding", "value": "59.8%"}
{"Structure (SMILES)": "C[C@@H]1CCN(c2nccc(-c3cnn4ncccc34)n2)C1", "effect on": "binding", "concentration": "1 µM", "measurement": "remaining binding", "value": "75%"}
{"Structure (SMILES)": "O=C(Nc1ccc(Oc2ccc(F)cc2)cc1)N1CCc2ncccc2[C@H]1c1ccc(F)cc1", "effect on": "cell-free assay", "technique": "competition with immobilised ligand", "concentration": "1 µM", "measurement": "remaining binding", "value": "100%"}
{"Structure (SMILES)": "CCCS(=O)(=O)Nc1ccc(F)c(C(=O)c2c[nH]c3ncc(-c4ccc(Cl)cc4)cc23)c1F", "effect on": "enzyme activity", "mode": "inhibitor", "concentration": "1 µM", "measurement": "inhibition", "value": "< 10%"}
{"Structure (SMILES)": "COc1cc(-c2cc(-c3ccc(N4CCNCC4)cc3)cnc2C)cc(OC)c1OC", "effect on": "enzyme activity", "mode": "inhibitor", "concentration": "1 µM", "measurement": "inhibition", "value": "2%"}
{"Structure (SMILES)": "CN(C)c1ncnc(-c2ccc3nc(Nc4cc(CN5CCN(C(=O)CC(F)(F)F)CC5)ccn4)[nH]c3c2)c1Cl", "effect on": "cell-free assay", "technique": "competition with immobilised ligand", "concentration": "1 µM", "measurement": "remaining binding", "value": "80%"}
{"Structure (SMILES)": "CCN(CC)c1ccc(C2=NNC(=O)CC2C)cc1[N+](=O)[O-] (stereo not drawn)", "effect on": "enzyme activity", "mode": "inhibitor", "concentration": "10 µM", "measurement": "remaining activity", "value": "95%"}
{"Structure (SMILES)": "CN1CCN(c2cnc3c(C4CCN(C(=O)c5ccc(OC(F)(F)F)cc5N)CC4)ncnc3c2)CC1", "effect on": "cell-free assay", "technique": "competition with immobilised ligand", "concentration": "1 µM", "measurement": "remaining binding", "value": "100%"}
{"Structure (SMILES)": "Cc1cnc(NC2CCOCC2)nc1-n1cnc(C(=O)NC(CN)c2cc(F)cc(Cl)c2)c1 (stereo not drawn)", "effect on": "enzyme activity", "mode": "inhibitor", "technique": "radiometric", "concentration": "1 µM", "measurement": "remaining activity", "value": "88%"}
{"Structure (SMILES)": "C[C@@H](c1cccc(C#N)c1)n1cc(Cl)cc(C(N)=O)c1=N", "effect on": "cell-free assay", "technique": "competition with immobilised ligand", "concentration": "1 µM", "measurement": "remaining binding", "value": "84%"}
{"Structure (SMILES)": "Fc1cccc(-n2cnc3c(NCc4nc5c(F)c(F)ccc5[nH]4)nc(N4CCOCC4)nc32)c1", "effect on": "binding", "technique": "competition with immobilised ligand", "concentration": "10 µM", "measurement": "binding vs control", "value": "35%"}
